Laboratory results published in ChEMBL document CHEMBL1126026, “Synthesis and biological activity of new dimers in the 7H-pyrido[4,3-c] carbazole antitumor series” (1992).
pEC50: −log10 of the molar value. The source made the active and inactive calls. The calls are words filed in the database; no cut-off is given here.

What was measured:
Mus musculus [1] = species on record: Mus musculus; assay: Maximal tolerated dose against DBA2 mice inoculated with L1210 cells was determined; type: functional
Mus musculus [2] = species on record: Mus musculus; assay: Increase in life span, expressed as treated by control was determined in DBA2 mice inoculated with L1210 cells; NS denotes not significant; type: functional, organism-based
Procedure, shortened: (§1)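 DBA2 mice were inoculated with 10⁵ L1210 cells and treated. Increase in life span was reported as mean survival of treated over control × 100. Significance was assessed by Student's test.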

Calf thymus DNA = assay: Affinity constant for calf thymus DNA; type: nucleic-acid assay; settings: Bos taurus
Procedure, shortened: (§2)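 Fluorescence competition assay with ethidium dimer at 25 °C in 0.1 M Tris-HCl, 0.1 M NaCl buffer, pH 7.4. Calf thymus DNA (1.6 × 10⁻⁶ M base pairs) was equilibrated with ethidium dimer for 24 h, then measured with varied drug concentrations. Excitation was 540 nm and emission 610 nm. Bound dye per base pair was derived by the Gaugain method. Ka was fitted from computed versus experimental displacement curves.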

L1210 [3] = assay: Dose required to inhibit growth of L1210 cells after 24-h exposure to the compound; type: functional; settings: Mus musculus, L1210, 24 h; read-out: ED50 (the source's name)
Procedure, shortened: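 Exponentially growing L1210 cells were exposed to a range of drug concentrations for 24 h. The dose giving 50% growth inhibition was determined.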

Mus musculus [4] = species on record: Mus musculus; assay: Optimal dose required against DBA2 mice inoculated with L1210 cells; type: functional
Procedure, shortened: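 DBA2 mice were inoculated with 10⁵ L1210 cells. The optimal dose (mg/kg) was the dose giving the greatest increase in life time of treated mice relative to controls.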

L1210 [5] = assay: Dose required to inhibit the cloning efficacy of L1210 cells to a factor of 0.37 after 24-h exposure to the compound; type: functional, Mus musculus
Procedure, shortened: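 Exponentially growing L1210 cells were exposed to a range of drug concentrations for 24 h, then assessed by cloning. The dose reducing cloning efficiency to a factor of 0.37 was determined.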

Mus musculus [6] = species on record: Mus musculus; assay: Increase in life span, expressed as treated by control was determined in DBA2 mice inoculated with L1210 cells; type: functional
Procedure, shortened: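 DBA2 mice inoculated with 10⁵ L1210 leukemia cells and treated with compound. Read-out was increase in life span as T/C × 100, the mean % survival of treated over control animals. Significance was tested by Student's test. Optimal dose in mg/kg was the dose that most extended the life time of treated mice.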

Nucleic Acid = assay: Affinity constant against calf thymus DNA; NM denotes not measurable due to weak solubility; type: nucleic-acid assay; settings: Bos taurus; procedure, shortened: as §2
Mus musculus [7] = species on record: Mus musculus; assay: Increase in life span, expressed as treated by control was determined in DBA2 mice inoculated with L1210 cells; NM denotes not measurable due to weak solubility; type: functional, organism-based; procedure, shortened: as §1

COc1ccc2c(c1)c1c3cnccc3ccc1n2CCN1CCC(C2CCN(CCn3c4ccc(OC)cc4c4c5cnccc5ccc43)CC2)CC1.CS(=O)(=O)O.CS(=O)(=O)O
MTD (Mus musculus [1]): 10 mg/kg | T/C (Mus musculus [2]): inactive | Ka (Calf thymus DNA): 1e+07 M⁻¹ | pEC50 (L1210 [3]): 6.22 | OD (Mus musculus [4]): 10 mg/kg

COc1ccc2[nH]c3c(CNC(=O)[C@]4(O)O[C@H](CO)[C@H](O)[C@H]4O)cc4cc[n+](CCN5CCC(C6CCN(CC[n+]7ccc8cc(CNC(=O)[C@]9(O)O[C@H](CO)[C@H](O)[C@H]9O)c9[nH]c%10ccc(OC)cc%10c9c8c7)CC6)CC5)cc4c3c2c1
Ka (Calf thymus DNA): 3e+06 M⁻¹ | pEC50 (L1210 [3]): 5.67

COc1ccc2[nH]c3c(C(=O)NCCN4CCC(C5CCN(CCNC(=O)c6cc7ccncc7c7c6[nH]c6ccc(OC)cc67)CC5)CC4)cc4ccncc4c3c2c1
ED37 (L1210 [5]): 30 µM | MTD (Mus musculus [1]): 10 mg/kg | T/C (Mus musculus [2]): inactive | Ka (Calf thymus DNA): 2e+08 M⁻¹ | pEC50 (L1210 [3]): 4.96 | OD (Mus musculus [4]): 10 mg/kg

COc1ccc2c(c1)c1c3c[n+](C)ccc3ccc1n2CCN1CCC(C2CCN(CCn3c4ccc(OC)cc4c4c5c[n+](C)ccc5ccc43)CC2)CC1.CS(=O)(=O)O.CS(=O)(=O)O.CS(=O)(=O)[O-].CS(=O)(=O)[O-]
MTD (Mus musculus [1]): 5 mg/kg | Ka (Calf thymus DNA): > 1e+09 M⁻¹ | pEC50 (L1210 [3]): 6.05 | OD (Mus musculus [4]): 5 mg/kg | T/C (Mus musculus [6]): 134%

COc1ccc2[nH]c3c(CNC(=O)[C@@H](N)CCC(=O)O)cc4cc[n+](CCN5CCC(C6CCN(CC[n+]7ccc8cc(CNC(=O)[C@@H](N)CCC(=O)O)c9[nH]c%10ccc(OC)cc%10c9c8c7)CC6)CC5)cc4c3c2c1.CS(=O)(=O)O.CS(=O)(=O)O.CS(=O)(=O)[O-].CS(=O)(=O)[O-]
ED37 (L1210 [5]): >0.58 µM | pEC50 (L1210 [3]): 6.34 | Ka (Nucleic Acid): Not measurable | T/C (Mus musculus [7]): Not measurable

COc1ccc2[nH]c3c(C(=O)O)cc4cc[n+](CCN5CCC(C6CCN(CC[n+]7ccc8cc(C(=O)O)c9[nH]c%10ccc(OC)cc%10c9c8c7)CC6)CC5)cc4c3c2c1.CS(=O)(=O)O.CS(=O)(=O)O.CS(=O)(=O)[O-].CS(=O)(=O)[O-]
ED37 (L1210 [5]): >0.8 µM | Ka (Calf thymus DNA): 250000 M⁻¹ | pEC50 (L1210 [3]): < 6.10 | T/C (Mus musculus [7]): Not measurable

COc1ccc2[nH]c3ccc4cc[n+](CCN5CCC(C6CCN(CC[n+]7ccc8ccc9[nH]c%10ccc(OC)cc%10c9c8c7)CC6)CC5)cc4c3c2c1.[Cl-].[Cl-] [DITERCALINIUM CHLORIDE]
ED37 (L1210 [5]): 0.024 µM | MTD (Mus musculus [1]): 10 mg/kg | pEC50 (L1210 [3]): 6.72 | OD (Mus musculus [4]): 10 mg/kg | T/C (Mus musculus [6]): 182%

COc1ccc2[nH]c3ccc4cc[n+](CCN5CCC(C6CCN(CC[n+]7ccc8ccc9[nH]c%10ccc(OC)cc%10c9c8c7)CC6)CC5)cc4c3c2c1
Ka (Calf thymus DNA): 1e+07 M⁻¹

COc1ccc2[nH]c3ccc4cc[n+](CCN5CCC(C6CCN(CC[n+]7ccc8ccc9[nH]c%10ccc(OC)cc%10c9c8c7)CC6)CC5)cc4c3c2c1.CS(=O)(=O)O.CS(=O)(=O)O.CS(=O)(=O)[O-].CS(=O)(=O)[O-]
ED37 (L1210 [5]): 0.02 µM | MTD (Mus musculus [1]): 10 mg/kg | OD (Mus musculus [4]): 10 mg/kg | T/C (Mus musculus [6]): 182%

COc1ccc2[nH]c3c(CN)cc4cc[n+](CCN5CCC(C6CCN(CC[n+]7ccc8cc(CN)c9[nH]c%10ccc(OC)cc%10c9c8c7)CC6)CC5)cc4c3c2c1.CS(=O)(=O)O.CS(=O)(=O)O.CS(=O)(=O)[O-].CS(=O)(=O)[O-]
ED37 (L1210 [5]): 0.066 µM | MTD (Mus musculus [1]): 20 mg/kg | T/C (Mus musculus [2]): inactive | Ka (Calf thymus DNA): 2e+07 M⁻¹ | pEC50 (L1210 [3]): 7.24 | OD (Mus musculus [4]): 10 mg/kg

COc1ccc2[nH]c3c(C)cc4cc[n+](CCN5CCC(C6CCN(CC[n+]7ccc8cc(C)c9[nH]c%10ccc(OC)cc%10c9c8c7)CC6)CC5)cc4c3c2c1.CS(=O)(=O)O.CS(=O)(=O)O.CS(=O)(=O)[O-].CS(=O)(=O)[O-]
ED37 (L1210 [5]): 0.1 µM | MTD (Mus musculus [1]): 11 mg/kg | Ka (Calf thymus DNA): 5e+08 M⁻¹ | pEC50 (L1210 [3]): 6.43 | OD (Mus musculus [4]): 7 mg/kg | T/C (Mus musculus [6]): 172%

COc1ccc2c(c1)c1c3c(ccc1n2C)CCN(CCN1CCC(C2CCN(CCN4CCc5ccc6c(c5C4)c4cc(OC)ccc4n6C)CC2)CC1)C3.CS(=O)(=O)O.CS(=O)(=O)O
ED37 (L1210 [5]): 0.6 µM | MTD (Mus musculus [1]): 10 mg/kg | T/C (Mus musculus [2]): inactive | Ka (Calf thymus DNA): 4e+07 M⁻¹ | pEC50 (L1210 [3]): 6.18 | OD (Mus musculus [4]): 10 mg/kg
